ChEMBL document CHEMBL3763156, “Imidazole-based pinanamine derivatives: Discovery of dual inhibitors of the wild-type and drug-resistant mutant of the influenza A virus” (Eur J Med Chem, 2016)

Columns and labels:
[1] = Cytotoxicity against MDCK cells assessed as cell viability after 48 hrs by MTT assay; type: cell-based, Canis lupus familiaris; conditions: dog
Summary of the method: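 Uninfected MDCK cells were exposed to various compound concentrations for 48 h. MTT was added from a 5 mg/mL stock for 4 h at 37 °C, stopped with DMSO, and read at 490 nm. CC50 was calculated by the Reed–Muench method, as the mean of 2–3 determinations.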

Influenza A virus [2] = assay: Antiviral activity against amantadine-sensitive Influenza A virus A/HK/68 (H3N2) expressing wild type M2 ion channel infected in MDCK cells assessed as protection against virus induced cytopathic effect after 48 hrs by microscopic analysis; type: functional, organism-based, Influenza A virus (A/Hong Kong/1/1968(H3N2))
Summary of the method: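 MDCK cells were grown 24 h to a confluent monolayer and rinsed twice. They were infected with 100 TCID50 virus for 2 h at 37 °C in 5% CO2, and the inoculum was removed. Serial two-fold compound dilutions in DMEM with 1.5 µg/mL trypsin were added for 48 h at 34 °C in 5% CO2. CPE percentage was scored microscopically. IC50 came from non-linear regression, as the mean of 2–3 determinations.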

Influenza A virus [3] = assay: Antiviral activity against amantadine-sensitive Influenza A virus A/HK/68 (H3N2) expressing wild type M2 ion channel infected in MDCK cells assessed as cell viability after 48 hrs by MTT assay; type: functional, organism-based, Influenza A virus (A/Hong Kong/1/1968(H3N2))
Summary of the method: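 Infected MDCK cells were given compound for 48 h, and the CPE-based result was confirmed by MTT viability. MTT was added from a 5 mg/mL stock for 4 h at 37 °C, stopped with DMSO, and read as absorbance at 490 nm. The 50% effective concentration was calculated by the Reed–Muench method, as the mean of 2–3 determinations.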

[4] = target: Matrix protein 2 (Influenza A virus (A/Udorn/307/1972(H3N2))) (UniProt P0DOF8); assay: Inhibition of Influenza A virus wild type M2 ion channel expressed in Xenopus oocytes at 100 uM after 2 mins by two-electrode voltage clamp assay; type: cell-based
Summary of the method: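 A/M2 channel (S31N for line 7, wild type for line 9) was expressed in Xenopus oocytes and recorded by two-electrode voltage clamp. Compound was applied at 100 µM, and the percentage inhibition of channel current was taken after 2 min. Values are mean ± SD.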

[5] = target: Matrix protein 2 (Influenza A virus (A/Udorn/307/1972(H3N2))) (UniProt P0DOF8); assay: Inhibition of Influenza A virus wild type M2 ion channel expressed in 293Trex cells at 100 uM after 2 mins by patch clamp assay; type: cell-based
[6] = Influenza A virus, MDCK, 48 h, read-out: IC50

With Cc1nc(C(C)C)[nH]c1CN[C@@H]1C[C@@H]2C[C@H]([C@H]1C)C2(C)C as the compound, how does the CC50 at 48 h [1] read?
Its CC50 at 48 h is 73.1 µM.

What about the IC50 (Influenza A virus [2]; mdck) of the same compound?
The IC50 was “Not Active”.

For C[C@@H]1[C@H]2C[C@@H](C[C@H]1NCc1cncn1C)C2(C)C, which IC50 (Influenza A virus [2]; [6]) is on record?
Its IC50 is 12 µM.

What does the source list for C[C@@H]1[C@H]2C[C@@H](C[C@H]1NCc1cnc(C3CC3)[nH]1)C2(C)C?
CC50 at 48 h [1]: 94.5 µM; IC50 (Influenza A virus [2]; mdck): Not Active

For Cc1nc(C2CC2)[nH]c1CN[C@@H]1C[C@@H]2C[C@H]([C@H]1C)C2(C)C, which IC50 (Influenza A virus [3]) is on record?
Its IC50 is 21.2 µM.

And the CC50 at 48 h [1]?
Its CC50 at 48 h is 74.9 µM.

What about the IC50 (Influenza A virus [2]; [6]) of the same compound?
The IC50 was 15.3 µM.

For CCc1ncc(CN[C@@H]2C[C@@H]3C[C@H]([C@H]2C)C3(C)C)[nH]1, which CC50 at 48 h [1] is on record?
The CC50 at 48 h was 137 µM.

What about the IC50 (Influenza A virus [2]; mdck) of the same compound?
Its IC50 is “Not Active”.

For C[C@@H]1[C@H]2C[C@@H](C[C@H]1NCc1cnc(C3CCCC3)[nH]1)C2(C)C, which CC50 at 48 h [1] is on record?
Its CC50 at 48 h is 37.2 µM.

What about the IC50 (Influenza A virus [2]; mdck) of the same compound?
The IC50 was “Not Active”.

Which results are given for CCCc1nc(-c2ccccc2)[nH]c1CN[C@@H]1C[C@@H]2C[C@H]([C@H]1C)C2(C)C?
IC50 (Influenza A virus [3]): 15.2 µM; CC50 at 48 h [1]: 143 µM; IC50 (Influenza A virus [2]; [6]): 13.5 µM

For CCc1nc[nH]c1CN[C@@H]1C[C@@H]2C[C@H]([C@H]1C)C2(C)C, which IC50 (Influenza A virus [3]) is on record?
The IC50 was 6.7 µM.

And the CC50 at 48 h [1]?
Its CC50 at 48 h is 180 µM.

And the IC50 (Influenza A virus [2]; [6])?
Its IC50 is 5.8 µM.

For C[C@@H]1[C@H]2C[C@@H](C[C@H]1NCc1cnc(-c3cccs3)[nH]1)C2(C)C, which CC50 at 48 h [1] is on record?
The CC50 at 48 h was 75.6 µM.

And the IC50 (Influenza A virus [2]; mdck)?
Its IC50 is “Not Active”.

For C[C@@H]1[C@H]2C[C@@H](C[C@H]1NCc1[nH]cnc1C(C)(C)C)C2(C)C, which IC50 (Influenza A virus [3]) is on record?
Its IC50 is 12.9 µM.

And the CC50 at 48 h [1]?
The CC50 at 48 h was 72.3 µM.

And the IC50 (Influenza A virus [2]; [6])?
Its IC50 is 8.3 µM.

What does the source list for Cc1ncc(CN[C@@H]2C[C@@H]3C[C@H]([C@H]2C)C3(C)C)[nH]1?
CC50 at 48 h [1]: 202 µM; IC50 (Influenza A virus [2]; mdck): Not Active

With CCCc1nc(C(C)C)[nH]c1CN[C@@H]1C[C@@H]2C[C@H]([C@H]1C)C2(C)C as the compound, how does the IC50 (Influenza A virus [3]) read?
Its IC50 is 13.5 µM.

And the CC50 at 48 h [1]?
Its CC50 at 48 h is 156 µM.

What about the IC50 (Influenza A virus [2]; [6]) of the same compound?
Its IC50 is 10.2 µM.

Which IC50 (Influenza A virus [3]) does the source give for CCc1nc(C)c(CN[C@@H]2C[C@@H]3C[C@H]([C@H]2C)C3(C)C)[nH]1 here?
Its IC50 is 4.5 µM.

And the CC50 at 48 h [1]?
Its CC50 at 48 h is 136 µM.

What about the inhibition [4] of the same compound?
The inhibition was 91.7%.

What about the IC50 (Influenza A virus [2]; [6]) of the same compound?
Its IC50 is 4.1 µM.

For CCCc1nc[nH]c1CN[C@@H]1C[C@@H]2C[C@H]([C@H]1C)C2(C)C, which IC50 (Influenza A virus [3]) is on record?
The IC50 was 3.3 µM.

What about the CC50 at 48 h [1] of the same compound?
The CC50 at 48 h was 200 µM.

And the inhibition [4]?
Its inhibition is 97.9%.

And the IC50 (Influenza A virus [2]; [6])?
The IC50 was 2.5 µM.

Which CC50 at 48 h [1] does the source give for C[C@@H]1[C@H]2C[C@@H](C[C@H]1NCc1cnc(C3CCCCC3)[nH]1)C2(C)C here?
The CC50 at 48 h was 33.5 µM.

What about the IC50 (Influenza A virus [2]; mdck) of the same compound?
Its IC50 is “Not Active”.

With CCCCc1ncc(CN[C@@H]2C[C@@H]3C[C@H]([C@H]2C)C3(C)C)[nH]1 as the compound, how does the CC50 at 48 h [1] read?
Its CC50 at 48 h is 70.4 µM.

What about the IC50 (Influenza A virus [2]; mdck) of the same compound?
Its IC50 is “Not Active”.

With CC(C)c1ncc(CN[C@@H]2C[C@@H]3C[C@H]([C@H]2C)C3(C)C)[nH]1 as the compound, how does the CC50 at 48 h [1] read?
Its CC50 at 48 h is 114 µM.

And the IC50 (Influenza A virus [2]; mdck)?
Its IC50 is “Not Active”.

Which IC50 (Influenza A virus [3]) does the source give for C[C@@H]1[C@H]2C[C@@H](C[C@H]1NCc1cnc(-c3ccccc3)[nH]1)C2(C)C here?
Its IC50 is 10.7 µM.

And the CC50 at 48 h [1]?
Its CC50 at 48 h is 79.9 µM.

And the IC50 (Influenza A virus [2]; [6])?
Its IC50 is 7.6 µM.

With C[C@@H]1[C@H]2C[C@@H](C[C@H]1NCc1[nH]cnc1C1CC1)C2(C)C as the compound, how does the IC50 (Influenza A virus [3]) read?
Its IC50 is 3.8 µM.

And the CC50 at 48 h [1]?
The CC50 at 48 h was 162 µM.

What about the IC50 (Influenza A virus [2]; [6]) of the same compound?
Its IC50 is 3.4 µM.

What does the source list for C[C@@H]1[C@H]2C[C@@H](C[C@H]1NCc1[nH]cnc1-c1ccccc1)C2(C)C?
CC50 at 48 h [1]: 39.7 µM; IC50 (Influenza A virus [2]; mdck): Not Active

Which CC50 at 48 h [1] does the source give for Cc1nc[nH]c1CN[C@@H]1C[C@@H]2C[C@H]([C@H]1C)C2(C)C here?
The CC50 at 48 h was 252 µM.

What about the IC50 (Influenza A virus [2]; [6]) of the same compound?
The IC50 was 3.2 µM.

What about the inhibition [5] of the same compound?
Its inhibition is 95.8%.

With CCCc1nc(C2CC2)[nH]c1CN[C@@H]1C[C@@H]2C[C@H]([C@H]1C)C2(C)C as the compound, how does the IC50 (Influenza A virus [3]) read?
Its IC50 is 10.8 µM.

And the CC50 at 48 h [1]?
Its CC50 at 48 h is 112 µM.

And the IC50 (Influenza A virus [2]; [6])?
Its IC50 is 6.9 µM.

With C[C@@H]1[C@H]2C[C@@H](C[C@H]1NCc1cnc(C(C)(C)C)[nH]1)C2(C)C as the compound, how does the IC50 (Influenza A virus [3]) read?
Its IC50 is 12.4 µM.

What about the CC50 at 48 h [1] of the same compound?
The CC50 at 48 h was 107 µM.

And the IC50 (Influenza A virus [2]; [6])?
Its IC50 is 8.8 µM.

What does the source list for CC(C)Cc1ncc(CN[C@@H]2C[C@@H]3C[C@H]([C@H]2C)C3(C)C)[nH]1?
IC50 (Influenza A virus [3]): 15.2 µM; CC50 at 48 h [1]: 74.8 µM; IC50 (Influenza A virus [2]; [6]): 8.7 µM
